In ChEMBL document CHEMBL2331343 (Bioorg Med Chem, 2013):
Activity calls are given as the source filed them. The rule behind the calls is not given here.

How the values were obtained:
Rattus norvegicus [1] = assay: Antipsychotic activity in Sprague-Dawley rat schizophrenia model assessed as inhibition of PCP-induced hyperlocomotion at 10 mg/kg, ip administered 10 mins prior testing […]; assay type: functional, organism-based; parameters: dose 10 mg/kg
Rattus norvegicus [2] = assay: Effect on baseline startle reactivity in Sprague-Dawley rat schizophrenia model at 5 mg/kg, ip administered 10 mins prior testing monitored for 5 mins; assay type: ADME, organism-based; parameters: dose 5 mg/kg, route intraperitoneal; details: in vivo
Outline: (§1)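 Male Sprague-Dawley rats were pretreated ip with saline or compound 10 min before PCP (5 mg/kg, ip). Acoustic startle was tested 5 min after PCP, following 3 min acclimation: 40 ms, 120 dB pulse with prepulse trials, 74 dB background, 15–25 s intertrial interval, session about 20 min. %PPI = [1 − (prepulse+pulse)/(pulse alone)]×100. Startle = mean of pulse-alone trials, first 3 excluded.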

D(1A) dopamine receptor [3] = molecular target: T1, D(1A) dopamine receptor (Homo sapiens, UniProt P21728); assay: Displacement of [3H]SCH23390 from dopamine D1 receptor (unknown origin) expressed in human HEK293 cells by liquid scintillation counter; assay type: cell-based
Outline: (§2)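 Stably transfected HEK293T D1 membranes, […], duplicate incubation 50 min at 30 °C with [3H]SCH23390 in 50 mM Tris, 4 mM MgCl2, pH 7.4. Nonspecific binding with 10 μM SCH23390. GF/B filtration, scintillation counting.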

D(1A) dopamine receptor [4] = molecular target: T1, D(1A) dopamine receptor; assay: Inhibition of [3H]SCH23390 binding to dopamine D1 receptor (unknown origin) expressed in human HEK293 cells at 10 uM by liquid scintillation counter relative to control; assay type: cell-based; outline: as §2
Rattus norvegicus [5] = assay: Antipsychotic activity in Sprague-Dawley rat schizophrenia model assessed as inhibition of PCP-induced prepulse inhibition at 5 mg/kg, ip administered 10 mins prior testing monitored for 5 mins; assay type: functional, organism-based; parameters: dose 5 mg/kg; outline: as §1
D(1A) dopamine receptor [6] = molecular target: T1, D(1A) dopamine receptor; assay: Agonist activity at dopamine D1 receptor (unknown origin) expressed in HEK293 cells assessed as stimulation of [35S]GTPgammaS binding by scintillation proximity assay; assay type: functional, cell-based
[7] = molecular target: T2, 5-hydroxytryptamine receptor 1A (Homo sapiens) (UniProt P08908); assay: Inhibition of [3H]8-OH-DPAT binding to 5-HT1A receptor (unknown origin) expressed in HEK293 cells at 10 uM by liquid scintillation counter relative to control; assay type: cell-based
T2 sequence (whole entry): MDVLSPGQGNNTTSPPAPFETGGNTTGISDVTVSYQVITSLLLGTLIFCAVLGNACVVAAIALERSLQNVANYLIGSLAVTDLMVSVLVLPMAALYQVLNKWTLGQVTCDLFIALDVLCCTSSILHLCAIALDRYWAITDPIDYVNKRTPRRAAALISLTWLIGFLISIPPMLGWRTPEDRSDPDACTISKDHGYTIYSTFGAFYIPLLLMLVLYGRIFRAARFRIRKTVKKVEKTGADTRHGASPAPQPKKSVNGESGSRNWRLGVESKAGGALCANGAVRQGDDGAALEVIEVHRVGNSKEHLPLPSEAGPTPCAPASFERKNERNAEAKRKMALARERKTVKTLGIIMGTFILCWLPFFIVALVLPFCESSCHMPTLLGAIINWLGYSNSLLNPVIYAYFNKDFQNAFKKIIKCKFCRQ
Outline: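 Membranes of HEK293T stably transfected with 5-HT1A, […], incubated in duplicate 50 min at 30 °C with [3H]8-OH-DPAT in 50 mM Tris, 4 mM MgCl2, pH 7.4. Nonspecific binding with 10 μM WAY100635. Filtration on GF/B, cold Tris/EDTA wash, scintillation counting.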

[8] = molecular target: 5-hydroxytryptamine receptor 2A (Homo sapiens, UniProt P28223); assay: Inhibition of [3H]Ketanserin binding to 5-HT2A receptor (unknown origin) expressed in HEK293 cells at 10 uM by liquid scintillation counter relative to control; assay type: cell-based
Outline: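 Membranes of HEK293T stably transfected with 5-HT2A, […], incubated in duplicate 15 min at 37 °C with [3H]ketanserin in 50 mM Tris, 4 mM MgCl2, pH 7.4. […] GF/B filtration, cold wash, scintillation counting.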

D(2) dopamine receptor [9] = molecular target: T3, D(2) dopamine receptor (Homo sapiens, UniProt P14416); details: HEK293, at 10 µM
Rattus norvegicus [10] = assay: Antipsychotic activity in ip dosed Sprague-Dawley rat schizophrenia model assessed as inhibition of PCP-induced hyperlocomotion administered 10 mins prior testing monitored for 5 mins; assay type: functional, organism-based
Outline: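 Male Sprague-Dawley rats (230–280 g) given saline or compound ip 10 min before PCP 5 mg/kg. Starting 5 min after PCP, rats were video-tracked in a 40×40×45 cm open field for 30 min. Total distance recorded; n = 6–12 per group; one-way ANOVA with Tamhane post hoc test.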

D(2) dopamine receptor [11] = molecular target: T3, D(2) dopamine receptor; assay: Displacement of [3H]spiperone from dopamine D2 receptor (unknown origin) expressed in human HEK293 cells by liquid scintillation counter; assay type: cell-based
D(1A) dopamine receptor [12] = molecular target: T1, D(1A) dopamine receptor; assay: Antagonist activity at dopamine D1 receptor (unknown origin) expressed in HEK293 cells assessed as inhibition of [35S]GTPgammaS binding by scintillation proximity assay; assay type: functional, cell-based
[13] = molecular target: T4, 5-hydroxytryptamine receptor 1A (Homo sapiens, UniProt P08908); assay: (§3) Agonist activity at 5-HT1A receptor (unknown origin) expressed in HEK293 cells assessed as […] of [35S]GTPgammaS binding by scintillation proximity assay; assay type: functional, cell-based
T4 sequence (P08908 whole entry): T2 sequence (whole entry)

[14] = molecular target: T2, 5-hydroxytryptamine receptor 1A (Homo sapiens); assay: as §3; assay type: functional, cell-based
Rattus norvegicus [15] = assay: Antipsychotic activity in Sprague-Dawley rat schizophrenia model assessed as inhibition of PCP-induced prepulse inhibition at 10 mg/kg, ip administered 10 mins prior testing monitored for 5 mins; assay type: functional, organism-based; parameters: dose 10 mg/kg; outline: as §1
D(2) dopamine receptor [16] = molecular target: T3, D(2) dopamine receptor
Rattus norvegicus [17] = assay: Antipsychotic activity in Sprague-Dawley rat schizophrenia model assessed as effect on 120 db noise-induced absolute acoustic startle responses at 5 mg/kg, ip administered 10 mins prior testing monitored for 5 mins; assay type: functional, organism-based; parameters: dose 5 mg/kg; outline: as §1
[18] = molecular target: T4, 5-hydroxytryptamine receptor 1A; assay: Displacement of [3H]8-OH-DPAT from 5-HT1A receptor (unknown origin) expressed in HEK293 cells by liquid scintillation counter; assay type: cell-based
Rattus norvegicus [19] = assay: In vivo agonist activity at 5-HT1A receptor in WAY100635 pre-treated Sprague-Dawley rat DA neuron assessed as increase in bursts at 1 mg/kg, iv; assay type: functional, organism-based; parameters: dose 1 mg/kg
Outline: (§4)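 Anesthetized (chloral hydrate) Sprague-Dawley rats given raclopride, then WAY100635 before compound 1 mg/kg. VTA DA neuron single-unit firing rate and bursts analysed every 10 s as % of post-raclopride baseline. n = 5, paired t-test.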

Rattus norvegicus [20] = assay: In vivo agonist activity at 5-HT1A receptor in Sprague-Dawley rat DA neuron assessed as increase in firing rate at 1 mg/kg, iv; assay type: functional
Outline: (§5)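 Male Sprague-Dawley rats under chloral hydrate anesthesia (400 mg/kg ip) at 37 °C. Single-unit recording of VTA DA neurons by glass microelectrode. Raclopride 0.1 mg/kg given first, then compound 1 mg/kg. Firing rate and bursts analysed every 10 s as % of post-raclopride baseline. n = 5, paired t-test.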

Rattus norvegicus [21] = assay: Effect on prepulse inhibition in Sprague-Dawley rat schizophrenia model at 5 mg/kg, ip administered 10 mins prior testing monitored for 5 mins; assay type: ADME, organism-based; parameters: dose 5 mg/kg, route intraperitoneal; details: in vivo; outline: as §1
Rattus norvegicus [22] = assay: In vivo agonist activity at 5-HT1A receptor in Sprague-Dawley rat DA neuron assessed as increase in bursts at 1 mg/kg, iv; assay type: functional, organism-based; parameters: dose 1 mg/kg; outline: as §5
Rattus norvegicus [23] = assay: In vivo agonist activity at 5-HT1A receptor in Sprague-Dawley rat DA neuron assessed as increase in bursts at 1 mg/kg, iv in presence of WAY100635; assay type: functional, organism-based; parameters: dose 1 mg/kg
Outline: (§6)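 VTA DA neuron single-unit recording in chloral hydrate-anesthetized Sprague-Dawley rats after raclopride 0.1 mg/kg. Compound 1 mg/kg was followed by WAY100635 1.0 mg/kg. Firing rate and bursting were analysed in 10 s bins relative to the post-raclopride baseline.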

Rattus norvegicus [24] = assay: Antipsychotic activity in Sprague-Dawley rat schizophrenia model assessed as inhibition of PCP-induced hyperlocomotion at 2.5 mg/kg, ip administered 10 mins prior testing […]; assay type: functional, organism-based; parameters: dose 2.5 mg/kg
Rattus norvegicus [25] = assay: In vivo agonist activity at 5-HT1A receptor in WAY100635 pre-treated Sprague-Dawley rat DA neuron assessed as increase in firing rate at 1 mg/kg, iv; assay type: functional, organism-based; parameters: dose 1 mg/kg; outline: as §4
Rattus norvegicus [26] = assay: In vivo agonist activity at 5-HT1A receptor in Sprague-Dawley rat DA neuron assessed as increase in firing rate at 1 mg/kg, iv in presence of WAY100635; assay type: functional, organism-based; parameters: dose 1 mg/kg; outline: as §6

T3 sequence (P14416 whole entry): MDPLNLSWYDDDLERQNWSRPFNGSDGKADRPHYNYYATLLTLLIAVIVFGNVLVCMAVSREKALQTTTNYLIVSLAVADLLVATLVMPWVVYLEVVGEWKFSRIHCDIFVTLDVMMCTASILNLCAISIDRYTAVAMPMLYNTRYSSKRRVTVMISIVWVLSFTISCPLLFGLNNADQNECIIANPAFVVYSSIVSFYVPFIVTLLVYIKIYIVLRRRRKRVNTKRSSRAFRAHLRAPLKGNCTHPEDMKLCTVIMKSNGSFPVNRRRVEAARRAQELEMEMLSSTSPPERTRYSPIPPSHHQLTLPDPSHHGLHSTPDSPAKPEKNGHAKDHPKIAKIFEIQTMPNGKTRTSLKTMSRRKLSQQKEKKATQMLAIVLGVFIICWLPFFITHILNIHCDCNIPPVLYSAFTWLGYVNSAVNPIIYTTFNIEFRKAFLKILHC
T1 sequence (P21728 whole entry): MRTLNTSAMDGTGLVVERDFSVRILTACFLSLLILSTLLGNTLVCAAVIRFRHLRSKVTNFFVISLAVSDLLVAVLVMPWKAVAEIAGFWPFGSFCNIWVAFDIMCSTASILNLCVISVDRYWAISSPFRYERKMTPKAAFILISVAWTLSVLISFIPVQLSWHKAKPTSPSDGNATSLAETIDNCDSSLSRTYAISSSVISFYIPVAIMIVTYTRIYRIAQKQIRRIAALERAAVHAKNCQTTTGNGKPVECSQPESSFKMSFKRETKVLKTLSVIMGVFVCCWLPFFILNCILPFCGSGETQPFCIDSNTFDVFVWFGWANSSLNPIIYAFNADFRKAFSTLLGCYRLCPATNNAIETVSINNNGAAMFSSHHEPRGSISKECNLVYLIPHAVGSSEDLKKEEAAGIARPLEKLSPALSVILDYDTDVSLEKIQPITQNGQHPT
Sequence of 5-hydroxytryptamine receptor 2A (P28223 whole entry): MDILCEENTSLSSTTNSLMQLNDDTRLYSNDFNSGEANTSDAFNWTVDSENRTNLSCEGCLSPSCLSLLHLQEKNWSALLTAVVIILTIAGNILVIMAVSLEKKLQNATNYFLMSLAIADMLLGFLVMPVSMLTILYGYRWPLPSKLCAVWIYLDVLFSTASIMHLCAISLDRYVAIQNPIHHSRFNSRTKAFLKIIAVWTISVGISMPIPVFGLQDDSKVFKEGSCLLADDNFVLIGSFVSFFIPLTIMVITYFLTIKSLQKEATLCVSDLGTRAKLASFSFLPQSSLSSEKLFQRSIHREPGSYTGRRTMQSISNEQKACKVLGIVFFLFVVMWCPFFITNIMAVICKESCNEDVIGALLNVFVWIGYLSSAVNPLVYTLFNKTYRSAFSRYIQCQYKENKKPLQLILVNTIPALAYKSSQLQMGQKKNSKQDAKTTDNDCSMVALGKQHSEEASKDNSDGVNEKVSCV

| Compound | Activity (Rattus norvegicus [2]) | Ki (D(1A) dopamine receptor [3]) [nM] | inhibition (D(1A) dopamine receptor [4]) [%] | inhibition (Rattus norvegicus [5]) | EC50 (D(1A) dopamine receptor [6]) [µM] | inhibition [7] [%] | inhibition [8] [%] | inhibition (D(2) dopamine receptor [9]) [%] | inhibition (Rattus norvegicus [10]) | Ki (D(2) dopamine receptor [11]) [nM] | IC50 (D(1A) dopamine receptor [12]) [µM] | EC50 [13] [µM] | Emax [14] [%] | IC50 (D(2) dopamine receptor [16]) [µM] | Activity (Rattus norvegicus [17]) | Ki [18] [nM] | further results |
| --- | --- | --- | --- | --- | --- | --- | --- | --- | --- | --- | --- | --- | --- | --- | --- | --- | --- |
| COc1c(O)ccc2c1CN1CCc3cc4c(cc3[C@@H]1C2)OCO4 | Non-toxic | 6.3 | 99.7 | Active | 16 | 95.7 | 73.6 | 92.8 | Dose-dependent effect | 145 | 17.4 | 13.5 | 80.7 | 1 | inactive | 908 | inhibition (Rattus norvegicus [1]): Active; inhibition (Rattus norvegicus [15]): Active |
| COc1cc2c(cc1OC)[C@@H]1Cc3ccc(O)c(OC)c3CN1CC2 | Non-toxic | 50 | 98.8 | Active | 1.35 | 97.4 | 68.8 | 88.8 | Dose-dependent effect | 305 | 21.3 | 0.19 | 156 | 18.7 | inactive | 149 | Activity (Rattus norvegicus [19]): inactive; Activity (Rattus norvegicus [20]): 128.3%; Activity (Rattus norvegicus [21]): Non-toxic; Activity (Rattus norvegicus [22]): Active; Activity (Rattus norvegicus [23]): inactive; inhibition (Rattus norvegicus [24]): Active; Activity (Rattus norvegicus [25]): inactive; Activity (Rattus norvegicus [26]): inactive |
